ChEMBL document CHEMBL3994594, “Angiogenesis Inhibitors and Anti-Inflammatory Agents from Phoma sp. NTOU4195” (J Nat Prod, 2016)
Activity calls are given as the source filed them. No cut-off for these calls is given here.

Tests used:
[1] = Cytotoxicity against mouse RAW264.7 cells assessed as cell viability by AlamarBlue assay; assay type: cell-based; parameters: concentration or dose not given beside the values; conditions: read-out: Activity
Outline: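 RAW264.7 macrophages exposed to compounds at up to 100 μM under the NO-assay conditions; viability read by AlamarBlue.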

[2] = Antiangiogenic activity in CD34-positive human EPC assessed as inhibition of tube formation on matrigel after 24 hrs by inverted phase-contrast microscopy; assay type: functional, cell-based
Outline: (§1)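 Human CD34+ EPCs (from PBMCs, MACS bead separation) maintained on 1% gelatin in MV2 medium with 20% FBS. Matrigel polymerized 30 min at 37 °C; 6 × 10^4 cells/well seeded in MV2 with 2% FBS plus compound, 24 h at 37 °C. Tube length measured in three random fields per well, expressed against DMSO control; IC50 derived from this.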

[3] = system: RAW264.7; test: Antiinflammatory activity in mouse RAW264.7 cells assessed as inhibition of LPS-stimulated nitric oxide production compound treated prior to LPS challenge by Griess assay; assay type: functional, cell-based
Outline: (§2)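 RAW264.7 grown to confluence (24 h, DMEM 10% FBS), then serum-free DMEM 4 h for quiescence. Compounds added before LPS (200 ng/mL). Nitrite in medium read spectrophotometrically by Griess reaction. Percent inhibition calculated versus vehicle plus LPS; Emax is inhibition at 100 μM, IC50 the concentration giving 50% of Emax; n = 4−6.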

[4] = system: RAW264.7; test: Antiinflammatory activity in mouse RAW264.7 cells assessed as inhibition of LPS-stimulated nitric oxide production at 100 uM compound treated prior to LPS challenge by Griess assay; assay type: functional; outline: as §2
[5] = Cytotoxicity against CD34-positive human EPC at 20 uM after 24 hrs by LDH release assay; assay type: cell-based
Outline: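 EPCs seeded at 5 × 10^3 cells/well, treated 24 h in MV2 medium with 2% FBS containing compound at 20 μM. LDH release taken as medium LDH activity relative to cell-lysate LDH activity. Mean ± SEM of three independent experiments.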

[6] = system: EPC; test: Antiangiogenic activity in CD34-positive human EPC assessed as inhibition of tube formation on matrigel at 10 uM after 24 hrs by inverted phase-contrast microscopy; assay type: functional, cell-based; outline: as §1

IC50 [2] [µM]	IC50 [3] [µM]	Compound	viability [1] [%]	Emax at 100 µM [4] [%]	Activity [5]	inhibition [6]
> 20	> 100	CC/C=C\[C@H](O)[C@H](O)C1=C(C)C(=O)[C@]2(O1)C(=O)N[C@@](OC)(C(=O)c1ccccc1)[C@@H]2O [PSEUROTIN A]	103	38.8	–	–
3.6	–	CNC(=O)c1cc(Oc2ccc(NC(=O)Nc3ccc(Cl)c(C(F)(F)F)c3)cc2)ccn1 [SORAFENIB]	–	–	–	–
17.8	8.8	CO[C@H]1[C@@H](OC(=O)/C=C/[C@H]2O[C@H]2C)CC[C@@]2(CO2)[C@@H]1[C@]1(C)O[C@H]1CC=C(C)C	98.7	100	Non-Toxic	Active
> 20	62.5	CC/C=C\[C@H](O)[C@H](O)C1=C(C)C(=O)[C@]2(O1)C(=O)N[C@@](OC)(C(=O)c1ccccc1)[C@H]2O	99.3	67.2	–	–

Further lines, the compound ahead of its results:

Compound	IC50 [2] [µM]	IC50 [3] [µM]	viability [1] [%]	Emax at 100 µM [4] [%]	Activity [5]	inhibition [6]
N=C(N)NN [PIMAGEDINE]	–	24.7	99.2	83.7	–	–
N=C(NCCC[C@H](N)C(=O)O)N[N+](=O)[O-] [NITROARGININE]	–	144	102	42.1	–	–
CC/C=C\[C@H](O)[C@H](O)C1=C(C)C(=O)[C@]2(O1)C(=O)N[C@](OC)(C(=O)c1ccccc1)[C@H]2O	> 20	40.6	100	78.2	–	–
CC/C(O)=C/C=C(\O)C1=C(C)C(=O)[C@@]2(O1)C(=O)N[C@](OC)(C(=O)c1ccccc1)[C@H]2O	16.7	57	97.6	63.1	Non-Toxic	Active
CO[C@H]1[C@@H](OC(=O)/C=C/[C@H]2O[C@H]2C)CC[C@@](O)(CCl)[C@@H]1[C@]1(C)O[C@H]1CC=C(C)C	> 20	13.5	101	100	Non-Toxic	–
C=C1CC[C@H](OC(=O)/C=C/[C@@H](O)[C@H](C)O)[C@H](OC)[C@H]1[C@@]1(C)O[C@H]1CC=C(C)C	19.2	35.4	93	80.8	Non-Toxic	Active
CO[C@H]1[C@@H](OC(=O)/C=C/[C@@H](O)[C@H](C)O)CC[C@@](O)(CCl)[C@@H]1[C@]1(C)O[C@H]1CC=C(C)C	8.1	19.3	99.2	87.9	Non-Toxic	Active
CO[C@H]1[C@@H](OC(=O)/C=C/[C@@H](O)[C@H](C)O)CC[C@@]2(CO2)[C@@H]1[C@@]1(C)O[C@H]1CC=C(C)C	18.4	20.6	97.6	100	–	–
CO[C@H]1[C@@H](OC(=O)/C=C/[C@H]2O[C@@H]2C)CC[C@@]2(O)CO[C@@](C)(C(O)CC=C(C)C)[C@H]12 (stereo partly drawn)	16.2	22.8	92.2	93.4	Non-Toxic	Active
